High-throughput results as filed in PubChem BioAssay.
RGS4 act: RGS4 potentiators or activators, primary screen, cell-based, HEK293 M3R inducible RGS4, calcium flux. 310,000 tested, 0.92% active. carbachol calcium flux Fluo4; active compounds read low. B-score at 10 µM;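 active = B-score of the integrated calcium signal more than 4 SD below the library mean, with starting fluorescence not abnormally high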;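 also: negative B-score means reduced calcium response which marks RGS4 activation or potentiation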
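Also added: carbachol at ECmax as muscarinic agonist stimulus; Assay system: HEK293 cells with stable M3R and inducible RGS4; Timing: overnight RGS4 induction, 30 min dye load 37 °C, 20 min compound RT; Measured by: Fluo4-AM (2 µM) calcium-flux fluorescence, kinetic read.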
MrgX1 antagonist: antagonists of human MrgX1 receptor, primary screen, HEK293 cells, Fluo-4 calcium flux | Mas-related G-protein coupled receptor member X1 (Homo sapiens), Q96LB2 | 310,000 tested, 1.3% active | B-score at 10 µM | BAM8-22 antagonism; active compounds read low;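 active = calcium-response B-score plate-corrected more than 3 library SD below zero, starting fluorescence within 5 deviations, no agonist response on first addition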;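 also: peak minus trough fluorescence over baseline after final BAM8-22 challenge near maximal dose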
Target sequence (Q96LB2 whole entry, looked up): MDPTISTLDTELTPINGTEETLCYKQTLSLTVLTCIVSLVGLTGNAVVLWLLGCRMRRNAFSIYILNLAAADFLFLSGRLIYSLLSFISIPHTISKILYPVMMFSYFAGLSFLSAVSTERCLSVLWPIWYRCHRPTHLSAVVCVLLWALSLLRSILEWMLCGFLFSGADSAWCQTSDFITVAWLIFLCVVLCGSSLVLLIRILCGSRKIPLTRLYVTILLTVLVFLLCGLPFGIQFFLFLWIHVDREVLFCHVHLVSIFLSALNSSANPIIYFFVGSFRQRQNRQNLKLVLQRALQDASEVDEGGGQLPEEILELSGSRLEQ
MrgX1 ag: agonists of human MrgX1 receptor, primary screen, HEK293 cells, Fluo-4 calcium flux. B-score at 10 µM. Mas-related G-protein coupled receptor member X1 (Homo sapiens), Q96LB2. AID 588627, 2011. 310,000 tested, 0.44% active. Fluo-4 calcium fluorescence, agonist mode; active compounds read high;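 active = calcium response B-score plate-corrected fluorescence ratio at least 3 library SD, with starting fluorescence B-score inside 5 SD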
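Material: MrgX1-expressing HEK293 cells; input: 15,000 cells per well; doses: test compound given as first of three sequential additions; schedule: overnight plating before 1 h dye loading; technique: Fluo-4 NW calcium-flux fluorescence, kinetic read; evaluation: baseline-normalised fluorescence change ratio, B-scored; control set: plate-wise positive and negative controls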
RGS4 block: RGS4 inhibitors, primary screen, cell-based, HEK293 M3R inducible RGS4, calcium flux; Fluo-4 calcium flux; active compounds read high; triggered by carbachol at its EC20; B-score at 10 µM; 310,000 tested, 0.45% active;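 active = B-score, a plate-corrected calcium signal, over three deviations above library mean, with baseline fluorescence within five deviations of library mean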;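 also: RGS4 expression induced by doxycycline in cells with stable M3 receptor; B-score is computed from the integrated fluorescence ratio over baseline after carbachol; higher B-score means a larger calcium signal and so more RGS4 inhibition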
Target sequence (P49798 whole entry, looked up): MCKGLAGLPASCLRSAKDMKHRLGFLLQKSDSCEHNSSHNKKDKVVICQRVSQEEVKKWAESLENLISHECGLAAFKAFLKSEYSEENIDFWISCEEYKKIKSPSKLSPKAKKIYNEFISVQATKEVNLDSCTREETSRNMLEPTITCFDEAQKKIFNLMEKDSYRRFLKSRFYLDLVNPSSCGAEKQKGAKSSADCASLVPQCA
MrgX1 PAM: positive allosteric modulators of MrgX1, primary screen, HEK293 cells, Fluo-4 calcium flux. 310,000 tested, 0.63% active. Mas-related G-protein coupled receptor member X1 (Homo sapiens), Q96LB2. AID 588675, 2011. FDSS; active compounds read high. B-score at 10 µM;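 active = plate-corrected calcium response at least 3 library SD above typical, normal starting fluorescence, not activating the receptor alone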;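 also: compound read alongside a low EC10 to EC30 dose of BAM8-22 agonist; peak minus trough fluorescence over baseline measured at the second addition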
Active calls of the source: *; i = inactive; x = no result given. Compounds with a hit are over-represented: about 3.5% of the library has one in this group of screens.

SMILES	RGS4 act	MrgX1 antagonist	MrgX1 ag	RGS4 block	MrgX1 PAM
Cc1nnc(Sc2nc3c(c(=O)n(C)c(=O)n3C)n2Cc2ccccc2Cl)s1	i	i	i	i	i
O=C(CSc1nnc(-c2ccccc2)n1Cc1ccccc1)N1CCOCC1	i	i	i	i	i
CCOC(=O)C(=O)NNc1ccc(C)cc1	i	-9*	i	i	i
CCOc1ncccc1C(=O)OCC(=O)Nc1cccc(S(N)(=O)=O)c1	i	i	i	i	i
Cc1oc2c(c1C(=O)c1ccc(Cl)cc1)C(=O)C(=O)c1ccccc1-2	i	x	x	i	x
COC(=O)c1ccc2c(c1)C(C)(C)C(/C=C/c1ccc(OC)c(OC)c1OC)=[N+]2C	i	-6.5*	i	i	i
CC(C)C[C@H]1CN=C(Nc2ccccc2)N1CC1CCC(C(C)(C)C)CC1 (some centres not stated)	x	i	i	x	6.9*
Cc1cccc2sc(N(CCCN(C)C)C(=O)c3ccc(Cl)s3)nc12	-8.3*	i	i	i	i
Cc1ccc(S(=O)(=O)NC(C)(C)CN2CCC(Cc3ccccc3)CC2)cc1	i	i	i	i	i
Cc1cc(/C=C2/C(=N)N3C(=NC2=O)SN=C3S(C)(=O)=O)c(C)n1-c1ccc(F)cc1	i	i	i	i	18*
CCn1c(-c2ccc(-c3ccccc3)cc2)c[nH]c1=S	i	i	i	i	i
Cc1cc(NC(=O)c2noc3c2CCc2ccccc2-3)no1	i	-7.4*	i	i	i
CN(C)CCOC1c2ccccc2C=Cc2ccccc21	-7.1*	i	i	i	i
O=[N+]([O-])c1ccc(NC(=S)NCCc2ccc(Cl)cc2)cc1	i	-6*	i	i	i
N#CCC(N)=C(C#N)C#N	i	-7.2*	i	i	i
O=C(O)CSc1ncnc2scc(-c3ccccc3)c12	i	i	i	i	i
CCOc1ccc(-n2nc3c(=O)n(CCN4CCCCC4)nc(C)c3c2C)cc1	-8.5*	i	i	i	i
CC(=O)NCc1ccc(S(=O)(=O)NC(C)CCc2ccccc2)cc1 (configuration not stated)	i	i	i	i	i
Cc1ccc2nc(C(O)C(O)c3nc4ccc(C)cc4[nH]3)[nH]c2c1 (configuration not stated)	i	i	i	i	i
O=C(NCCCN1CCCC1)c1ccc2c(c1)N(Cc1ccc(F)cc1)C(=O)c1ccccc1S2=O (configuration not stated)	i	i	i	i	i
CC1(C)CC2CC(C)(CN2C(=S)Nc2ccccc2)C1 (configuration not stated)	i	i	i	i	i
COc1ccc2nc(C)cc(N/N=C/c3cccc(OC)c3O)c2c1	-11*	i	i	i	i
Cc1ccc2nc3c(cc(C(=O)NCCc4ccccc4)c(=N)n3CCN3CCOCC3)c(=O)n2c1	i	i	i	i	i
Cc1ccc2nc(N3C(=O)C(O)=C(C(=O)c4cc5ccccc5o4)C3c3cccs3)sc2c1 (configuration not stated)	i	-5.6*	i	i	i
COc1ccc(Cl)c(OC)c1C(=O)NC(=O)Nc1nc(C)nc(C)n1	i	i	i	i	i
SMILES	RGS4 act	MrgX1 antagonist	MrgX1 ag	RGS4 block	MrgX1 PAM
CCOC(=O)[C@@H]1[C@H]2COc3cc(OC)ccc3[C@H]2N2C(=O)N(c3ccc(C(F)(F)F)cc3)C(=O)[C@@]12C	i	i	i	i	i
O=C(Cc1cccs1)Nc1nnc(SCc2ccc(C(F)(F)F)cc2)s1	i	-9.1*	i	i	i
Cc1ccc(-c2csc(Cc3nc(-c4cc5ccccc5oc4=O)cs3)n2)cc1	-7*	i	i	i	i
O=C(NCc1ccc(F)cc1)NC(=O)c1ccc(Cl)cc1	i	i	i	i	i
COc1ccc(-c2nc(CSCC(=O)NCc3ccco3)c(C)o2)cc1	i	-5.4*	i	i	i
CC(Oc1ccccc1Cl)C(=O)Nc1ccc(S(=O)(=O)N2CCCC2)cc1 (configuration not stated)	-7.2*	i	i	i	i
CC1CCC(C(C)C)C(OC(=O)Cn2c(-c3ccccc3)[n+](C)c3ccccc32)C1 (configuration not stated)	i	-7.5*	i	i	i
CCOC(=O)C1(CCCc2ccccc2)CCN(C(=O)CN2CCOC2=O)CC1	i	i	i	i	7.3*
Cc1cc(C(=O)OCC(=O)N2CCc3ccccc32)c(C)o1	i	i	i	i	i
CCN1C(=O)/C(=C/C=C2\N(CC)c3cc(S(=O)(=O)N(C)C)ccc3N2c2ccccc2)SC1=S	i	i	36*	i	i
O=[N+]([O-])c1ccc(CSc2nnc(SCc3ccccc3)s2)cc1	-8.3*	i	i	i	i
CCCCOc1ccc(C2OC34CCCCC3C(C#N)(C#N)C2(C#N)C(=N)O4)cc1 (configuration not stated)	i	i	i	i	i
Cc1ccccc1-n1c(SCC(=O)Nc2ccc3c(c2)OCO3)nnc1-c1ccccn1	i	i	i	i	i
Cc1ccc(-n2ncc3c(=O)n(CC(=O)NC4CCCC4)cnc32)cc1C	i	i	i	i	i
C=CCN1C(=O)C2(NC(=O)c3ccccc3N2)c2ccccc21 (configuration not stated)	i	i	i	i	i
O=[N+]([O-])c1nn(-c2ccc3c(c2)OCCO3)n(O)c1=NC1CCN(Cc2ccccc2)CC1	i	-5.1*	i	i	i
CCn1c(SCC(=O)N2CCCCC2C)nnc1-c1ccco1 (configuration not stated)	i	i	i	i	i
CN(C)CCCN(Cc1ccccc1)C(=S)Nc1ccc(SC(F)F)cc1	-7.3*	i	i	i	i
Cc1c(N=C(N)/N=C(\N)Nc2ccccc2)c(=O)n(-c2ccccc2)n1C	i	-4.6*	i	i	i
Cc1nn(Cc2ccccc2Cl)c2sc(C(=O)Nc3nccs3)cc12	i	i	i	i	i
CC(=O)OC1COC(OC2C(O)C(C)OC(OC3C(OC4CCC5(C)C(CCC6(C)C5CC=C5C7CC(C)(C)CCC7(C(=O)O)CCC56C)C4(C)CO)OCC(O)C3O)C2O)C(O)C1OC(C)=O (configuration not stated)	x	i	219*	x	i
CN1CCN(/N=C/c2ccc(N(c3ccccc3)c3ccccc3)cc2)CC1	-7.8*	i	i	i	i
CN1[C@@H]2CC(OC(=O)[C@H](CO)c3ccccc3)C[C@H]1[C@@H]1O[C@@H]12 (some centres not stated)	-7.1*	i	i	i	i
